These results are taken from ChEMBL document CHEMBL1121870, “Potential radiosensitizing agents. 2. Synthesis and biological activity of derivatives of dinitroimidazole with oxiranes” (1981).

Holding throughout (assay type): functional
Assay [1] deals with Cricetinae gen. sp. Put plainly: Concentration needed to achieve 50% kill of chinese hamster cells under oxygenated conditions on exposure for 2 hours. As to conditions: in Cricetulus griseus, read-out: ED50 (the source's name). The method in brief:
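V-79 Chinese hamster monolayers in MEM with 15% fetal calf serum; ~200 cells plated, attached 2 h, then exposed to a range of drug concentrations for 2 h at 37 °C in air. Drug medium was replaced with fresh medium and cells incubated 6 days at 37 °C in 95% air/5% CO2. Colony formation was scored and the concentration giving 50% kill determined.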

Assay [2] can be described thus: Radiosensitizing effectivity evaluated as its ability to sensitize hypoxic Chinese hamster cells (V-79) towards ionizing radiation at 0.5 mM. Summed up: (§1)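 Asynchronous V-79 monolayers in MEM with 15% fetal calf serum were exposed to drug at the maximum nontoxic level (1 mM or less). Cultures were made hypoxic by flushing with 95% N2/5% CO2 and irradiated at 400–3000 rad. Full survival curves were obtained, and the enhancement ratio was calculated as D0 of hypoxic controls divided by D0 of hypoxic drug-treated cells.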

Assay [3] in a line: Radiosensitizing effectivity evaluated as its ability to sensitize hypoxic Chinese hamster cells (V-79) towards ionizing radiation at 0.1 mM. Summed up: as §1
A short description of assay [4]: Radiosensitizing effectivity evaluated as its ability to sensitize hypoxic Chinese hamster cells (V-79) towards ionizing radiation at 1 mM. The method in brief: as §1
Assay [5] can be described thus: Radiosensitizing effectivity evaluated as its ability to sensitize hypoxic Chinese hamster cells (V-79) towards ionizing radiation at 0.25 mM. The method in brief: as §1

`CC1Cn2c([N+](=O)[O-])cnc2O1` (centres undefined): the EC50 in assay [1] came to 620 µM. In assay [2], the Enhancement ratio amounted to 1.1.
Turning to `CC1Cn2cc([N+](=O)[O-])nc2O1` (centres undefined), in assay [3], the Enhancement ratio was found to be 1.2. Besides, the EC50 in assay [1] was determined as 1500 µM.
On to `O=[N+]([O-])c1cn2c(n1)OC(CO)C2` (centres undefined), for which the EC50 in assay [1] came to 2800 µM. In assay [4], the Enhancement ratio was 1.
With `O=[N+]([O-])c1cn2c(n1)OC(CCl)C2` (centres undefined), the Enhancement ratio in assay [3] stood at 1.1. For the same compound, the EC50 in assay [1] is 1300 µM.
For `COCC1Cn2cc([N+](=O)[O-])nc2O1` (centres undefined), in that order: 1.1 and 1500 µM.
On to `COCC(O)Cn1cc([N+](=O)[O-])nc1[N+](=O)[O-]` (centres undefined), for which the Enhancement ratio was found to be 1.8 in assay [3] and 2.1 in assay [2]. For the same compound, the EC50 in assay [1] turned out to be 2200 µM.
In the case of `O=[N+]([O-])c1cnc2n1CC(CCl)O2` (centres undefined), the EC50 in assay [1] came to 610 µM. In addition, in assay [2], the Enhancement ratio came to 1.1.
On to `COCC1Cn2c([N+](=O)[O-])cnc2O1` (centres undefined), for which, in assay [1], the EC50 worked out at 680 µM. For the same compound, in assay [4], the Enhancement ratio is 1.
As for `O=[N+]([O-])c1cnc2n1CCO2`, in assay [1], the EC50 was 1000 µM. Moreover, in assay [5], the Enhancement ratio is on record as 1.6.
